Only some compounds are listed: those with a hit (about 4.1% of all), similar ones and a draw of the others.
Dynein transport: dynein cargo transport inhibition; 3617.4 mouse cells, GR-EGFP nuclear translocation imaging; test concentration mostly 20 µM; stimulated with dexamethasone, 1 µM; stronger effect = lower value; z-score, hits read low; 220,000 compounds, 0.47% hits; AID 1381;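 active = plate z-score of nuclear minus cytoplasmic receptor signal below a set negative limit, without overly bright fluorescence or cell loss, cut at about -3.5 in these data, passing the limit was not always enough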;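 note: z-score of nuclear minus cytoplasmic ring GR-EGFP intensity difference per well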
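Also added: dexamethasone, 1.0 µM final. Medium: tet-free, stripped-serum medium. Detection: fixed, Hoechst-stained cells imaged at 10x for EGFP. Read-out: nuclear-to-cytoplasmic GR-EGFP distribution per well. Times: induction 48 h, compound 1 h, agonist 30 min.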
KCC2 mod: modulates chloride dependent transport by human KCC2 | Q9H2X9 | KCC2 cells, thallium flux FluoZin-2 fluorescence | B-score of Tl+ flux slope (higher = more flux/activation; lower = inhibition) at 10 µM | 190,000 compounds, 2.2% hits | AID 1456;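 active = thallium flux slope and its plate-corrected score both differing from the plate sample mean at a set confidence after two filtering rounds, in either direction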;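 note: slope of fluorescence scaled to starting intensity during 10 to 20 s after thallium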
Target sequence (Q9H2X9 whole entry, looked up): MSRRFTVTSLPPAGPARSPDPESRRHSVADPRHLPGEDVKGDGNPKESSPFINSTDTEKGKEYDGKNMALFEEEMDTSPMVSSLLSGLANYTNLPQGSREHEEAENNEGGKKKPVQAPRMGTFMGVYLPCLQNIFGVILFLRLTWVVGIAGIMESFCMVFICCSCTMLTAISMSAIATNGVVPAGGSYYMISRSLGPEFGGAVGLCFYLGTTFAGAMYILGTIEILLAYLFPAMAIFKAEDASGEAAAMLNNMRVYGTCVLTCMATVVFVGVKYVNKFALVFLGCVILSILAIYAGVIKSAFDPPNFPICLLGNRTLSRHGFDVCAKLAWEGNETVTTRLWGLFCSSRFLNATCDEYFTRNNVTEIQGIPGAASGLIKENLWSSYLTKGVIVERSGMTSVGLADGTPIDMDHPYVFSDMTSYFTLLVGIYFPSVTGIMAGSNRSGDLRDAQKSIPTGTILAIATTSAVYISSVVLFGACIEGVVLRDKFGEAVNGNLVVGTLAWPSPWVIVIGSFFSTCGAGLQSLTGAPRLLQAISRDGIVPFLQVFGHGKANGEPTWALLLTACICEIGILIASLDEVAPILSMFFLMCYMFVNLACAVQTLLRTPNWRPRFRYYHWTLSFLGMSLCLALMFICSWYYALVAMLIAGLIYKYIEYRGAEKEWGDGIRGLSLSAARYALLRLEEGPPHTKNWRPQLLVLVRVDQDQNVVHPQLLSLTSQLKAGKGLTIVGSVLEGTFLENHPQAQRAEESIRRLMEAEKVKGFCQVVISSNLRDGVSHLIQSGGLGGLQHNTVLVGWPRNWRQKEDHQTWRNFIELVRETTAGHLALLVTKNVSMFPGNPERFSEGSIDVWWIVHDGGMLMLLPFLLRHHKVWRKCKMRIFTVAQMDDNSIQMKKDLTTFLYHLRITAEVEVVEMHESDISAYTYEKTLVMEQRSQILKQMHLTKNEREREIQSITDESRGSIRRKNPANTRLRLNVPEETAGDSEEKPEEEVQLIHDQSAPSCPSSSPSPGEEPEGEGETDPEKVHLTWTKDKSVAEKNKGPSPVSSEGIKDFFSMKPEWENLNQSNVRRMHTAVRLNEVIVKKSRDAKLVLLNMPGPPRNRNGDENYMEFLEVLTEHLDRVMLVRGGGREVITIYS
Autophagy HCS: autophagy modulation, high-content screen. calls only at 10 µM (by protocol). 190,000 compounds, 0.98% hits. MEF GFP-LC3 puncta imaging; test concentration mostly 10 µM;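 active = percentage of spot-positive cells more than 3 SD above its plate mean, without a fluorescence outlier flag or 80% toxicity; inconclusive = no clear call, values can overlap the other calls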;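 note: spot-positive cell cutoff set from DMSO-treated cells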
ROMK mod: modulators of human ROMK potassium channel. P48048. Tet-inducible ROMK, thallium flux fluorescence; actives lie on both sides. B-score at 10 µM. 130,000 compounds, 2% hits. AID 1918;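 active = signal ratio slope over the read window, or its plate-corrected B-score, at least 3 SD from the plate mean, either direction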;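 note: B-score of the F/F0 ratio slope over 7 to 12 s after thallium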
DTT redox prof: compounds producing H2O2 with reducing agent – biochemical, NIH compound library profiling, artefact control for MLSCN library redox annotation, primary screen | DTT-dependent redox cycling H2O2, phenol red/HRP absorbance; 100% = 100 µM peroxide control, 0% = buffer | activation, % at 10 µM | 200,000 compounds, 0.03% hits | AID 878;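 active = activation of at least 50% relative to the plate's high and low controls in the primary single-dose screen; inactive = activation below 50%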;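 note: compound incubated with DTT at 0.8 mM final as the reducing agent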
KCC2 secondary: KCC2 (human) modulation, secondary assay. shares compounds with KCC2 mod. HEK293-KCC2, thallium flux, FluoZin2 fluorescence; stronger effect = higher value. normalised thallium flux (F/F0 slope) at 10 µM. 3,700 compounds, 15% hits;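 active = thallium flux slope above the same plate's solvent-only control mean plus 3 SD; inconclusive = the two replicate wells disagree; inactive = no significant difference from solvent-only control wells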
KCC2 bumet counter: thallium flux persisting under bumetanide in KCC2 cells, counter-screen secondary assay | shares compounds with KCC2 mod | AID 1714 | normalized thallium flux at 10 µM | HEK293-KCC2 + bumetanide/ouabain, thallium flux FluoZin2; stronger effect = higher value | 3,700 compounds, 49% hits;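 active = thallium entry rate above the same plate's blocked-transporter control wells by more than 3 SD; inconclusive = the two repeat wells disagree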;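 note: raw slope of fluorescence over initial fluorescence between 10 and 20 s after thallium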
KCC2 secondary2: KCC2 (human) modulation, second secondary assay; shares compounds with KCC2 mod; HEK293-KCC2, thallium flux FluoZin2 fluorescence; actives lie on both sides; F/F0 rise rate, 10–20 s post-thallium; normalized thallium flux at 10 µM; 3,700 compounds, 23% hits; AID 1715;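 active = thallium flux slope more than 3 SD above or below the plate's solvent-only control mean, mostly below; inconclusive = the two repeat wells disagreed; inactive = no significant shift from solvent-only controls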;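 note: raw slope with 0.1% DMSO as baseline and bumetanide as block control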
HEK293 Tl flux: counter-screen for KCC2 modulators: effect in parental HEK293 cells. shares compounds with KCC2 mod. thallium flux FluoZin2, ouabain; baseline-ratio fluorescence slope, 10–20 s after thallium. thallium flux rate (normalised fluorescence) at 10 µM. 3,700 compounds, 46% hits;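 active = thallium flux rate significantly above the same plate's solvent-only control wells, beyond their mean plus 3 SD; inconclusive = the two replicate wells gave conflicting results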
KCC2 retest ouab: KCC2 (human) modulation, ouabain retest. shares compounds with KCC2 mod. HEK293-KCC2, thallium flux FluoZin2 fluorescence; bidirectional: low = inhibitor, high = activator. raw Tl+ flux slope (below DMSO = inhibition, above = activation) at 10 µM. 3,700 compounds, 48% hits. AID 1717;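 active = thallium flux slope beyond 3 SD from same-plate DMSO control mean in most replicates, usually higher, sometimes lower; inconclusive = repeat tests gave conflicting results; inactive = no significant difference from controls in most replicates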;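 note: slope of initial-normalized fluorescence between seconds 10 and 20 after thallium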
HEK293 Tl flux2: parental HEK flux effect, counter-screen 2; 3,700 compounds, 33% hits; thallium flux slope at 10 µM; AID 1718; shares compounds with KCC2 mod; HEK293 parental, thallium flux FluoZin-2 fluorescence slope;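 active = thallium flux slope above the same plate's solvent-control mean plus 3 SD in both duplicate wells; inconclusive = duplicate wells that disagreed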;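 note: run without ouabain in cells lacking the KCC2 cotransporter; slope of fluorescence scaled to its starting value between 10 and 20 s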
Active calls of the source: *.

What do the screens show for `O=C(NN=C1CCCC1)c1sc2ccccc2c1Cl`?
Dynein transport: 1.5; KCC2 mod: 11*; Autophagy HCS: inactive; ROMK mod: 0.0025; DTT redox prof: -1; KCC2 secondary: 0.0057; KCC2 bumet counter: 0.023*; KCC2 secondary2: 0.031; HEK293 Tl flux: 0.022*; KCC2 retest ouab: inconclusive; HEK293 Tl flux2: 0.019*

Results for O=C(NC(=S)NCc1ccc2c(c1)OCO2)c1ccccc1 ?
Dynein transport: 0.75; KCC2 mod: 12*; Autophagy HCS: inactive; ROMK mod: -0.22; DTT redox prof: 0; KCC2 secondary: 0.0091; KCC2 bumet counter: 0.019*; KCC2 secondary2: 0.027; HEK293 Tl flux: 0.009*; KCC2 retest ouab: inconclusive; HEK293 Tl flux2: inconclusive

Results for O=C(NC1CCCC1)C(c1ccncc1)N(Cc1ccccc1)C(=O)c1ccc(-c2ccccc2)[nH]1 (stereo unspecified) ?
Dynein transport: -0.76; KCC2 mod: -2.1; Autophagy HCS: inactive; ROMK mod: -0.82; DTT redox prof: 0

What do the screens show for `COC(=O)c1cccc(C23CC4(C2)[C@H](CN(Cc2cccnc2)[C@@H]4c2ccccc2)C3c2ccc(C(F)(F)F)cc2)c1` (stereo partly specified)?
Dynein transport: 0.37; KCC2 mod: -3.2*; KCC2 secondary: inconclusive; KCC2 bumet counter: 0.0085*; KCC2 secondary2: 0.032; HEK293 Tl flux: 0.0087; KCC2 retest ouab: 0.022; HEK293 Tl flux2: 0.011

What do the screens show for `Nc1nc2ccccc2n1C(=O)c1ccc(F)cc1`?
Dynein transport: 1.1; KCC2 mod: -0.13; Autophagy HCS: inactive; ROMK mod: 1.2; DTT redox prof: 0

Results for COc1cc(/C=C2\C(=O)N(c3ccc(NC(C)=O)cc3)N=C2c2ccccc2)ccc1O ?
Dynein transport: 0.35; KCC2 mod: -1.9; Autophagy HCS: inactive; ROMK mod: -2.4; DTT redox prof: 0

What do the screens show for `O=C(C1CCCCC1)N1CCCC(c2nc3c(nnn3Cc3ccccc3)c(=O)[nH]2)C1` (stereo unspecified)?
Dynein transport: -0.14; Autophagy HCS: inactive; ROMK mod: -0.39; DTT redox prof: -1; KCC2 secondary: 0.0058; KCC2 bumet counter: inconclusive; KCC2 secondary2: 0.026*; HEK293 Tl flux: 0.0061*; KCC2 retest ouab: 0.016*; HEK293 Tl flux2: inconclusive

How did Cc1c(C(=O)N2CCC(Cc3ccccc3)CC2)cccc1[N+](=O)[O-] do in these assays?
Dynein transport: 1.1; KCC2 mod: -2.3; Autophagy HCS: inactive; ROMK mod: -0.53; DTT redox prof: 0

How did Cc1ccc2c(c1)C(c1ccc(O)cc1)(c1ccc(O)cc1)C(=O)N2C do in these assays?
Dynein transport: -0.11; KCC2 mod: 3.7*; Autophagy HCS: inactive; ROMK mod: 0.6; DTT redox prof: -1; KCC2 secondary: 0.011; KCC2 bumet counter: 0.0069; KCC2 secondary2: 0.031; HEK293 Tl flux: 0.0073; KCC2 retest ouab: 0.036; HEK293 Tl flux2: inconclusive

How did Cc1[nH]c(=S)sc1Cc1ccc(F)cc1 do in these assays?
Dynein transport: 0.082; KCC2 mod: 40*; Autophagy HCS: inactive; ROMK mod: 0.32; DTT redox prof: 0; KCC2 secondary: 0.0056; KCC2 bumet counter: 0.12*; KCC2 secondary2: 0.084*; HEK293 Tl flux: 0.089*; KCC2 retest ouab: 0.1*; HEK293 Tl flux2: 0.067*

Screening data (PubChem)
